HTRA1 inhibitor: inhibitors of human serine peptidase HTRA1; 0.5% of 340,000 active; recombinant HTRA1, FP-rhodamine activity-based probe, fluorescence polarization; AID 504803; Q92743; inhibition, % at 5.96 µM; in the data active = inhibition above about 36%;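 also: 0% = enzyme with DMSO and 100% = wells lacking enzyme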
ABHD4 inh: ABHD4 (mouse) inhibition, primary FP screen | Q8VD66 | purified mABHD4, FP-Rh probe fluorescence polarization | inhibition, % at 8.92 µM | 0.54% of 370,000 active | AID 720543;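 active = inhibition exceeding the mean over every tested compound plus 3 SD, cut at about 30% in these data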;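 also: 0% = plate median of compound wells and 100% = S159A mutant with DMSO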
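System: mouse ABHD4 enzyme, wild type / Medium: HEPES pH 7.0, NaCl, Pluronic buffer / Reagent: FP-Rh activity-based fluorescent probe / Control set: S159A mutant high control, sample median low control / Detection: fluorescence polarization with parallel and perpendicular emission, 525/598 nm / Schedule: 45 min + 60 min at 25 °C / Compound dosing: 8.92 µM, single dose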
TCR-CD3 inh: inhibitors of human TCR-CD3 interaction | TAMRA-labeled TCR probe fluorescence, biochemical | inhibition, % at 9.4 µM | 0.37% of 360,000 active; in the data active = inhibition above about 19%;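 also: recombinant mutant TCR 2C K166C tagged with TAMRA read by polarization; 0% = receptor in buffer alone and 100% = receptor with positive control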
DAGLB inhibitor: diacylglycerol lipase beta (human) inhibition; Q8NCG7; HEK293T DAGLB membrane lysate, EnzChek fluorogenic substrate; inhibition, % at 5.17 µM; 0.059% of 340,000 active; AID 504411; in the data active = inhibition above about 34%;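 also: 0% = enzyme with vehicle and 100% = wells lacking enzyme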
SIAE inh: human SIAE inhibition, primary screen; AID 1053197; SIAE FP-Rh probe binding, fluorescence polarization; 0.69% of 370,000 active; Q9HAT2; inhibition, % at 9.66 µM;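 active = inhibition above a cutoff: mean of compounds within the control limits plus 3 SD of those, cut at about 17% in these data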;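 also: 0% = plate median of compound wells and 100% = probe without SIAE protein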
Target sequence (Q9HAT2 whole entry, looked up): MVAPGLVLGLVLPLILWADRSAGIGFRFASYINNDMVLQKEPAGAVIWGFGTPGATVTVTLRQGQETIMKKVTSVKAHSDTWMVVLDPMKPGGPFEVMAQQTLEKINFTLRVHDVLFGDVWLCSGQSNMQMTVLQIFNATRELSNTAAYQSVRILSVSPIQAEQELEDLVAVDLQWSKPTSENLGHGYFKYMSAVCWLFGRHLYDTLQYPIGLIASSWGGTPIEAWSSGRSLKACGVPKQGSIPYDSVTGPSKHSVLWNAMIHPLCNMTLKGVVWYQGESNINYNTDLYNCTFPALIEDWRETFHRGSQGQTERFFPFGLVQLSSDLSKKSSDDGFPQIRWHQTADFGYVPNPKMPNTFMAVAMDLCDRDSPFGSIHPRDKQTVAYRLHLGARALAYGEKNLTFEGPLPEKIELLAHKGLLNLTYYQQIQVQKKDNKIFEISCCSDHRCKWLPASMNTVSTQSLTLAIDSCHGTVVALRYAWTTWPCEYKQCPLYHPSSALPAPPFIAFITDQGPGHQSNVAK
SIAE confirm: human SIAE inhibition, confirmation | shares compounds with SIAE inh | SIAE FP-Rh activity-based probe, fluorescence polarization | inhibition, % at 9.66 µM | 13% of 2,300 active | AID 1117263;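 active = mean inhibition of the replicates above the hit cutoff set in the primary screen, cut at about 17% in these data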;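 also: 0% = SIAE with DMSO and probe and 100% = probe without SIAE; inhibitors lower polarization as more probe stays unbound to SIAE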
An asterisk follows results filed as active; . = no result shown. Shown are actives, neighbours in structure and some others; about 1.5% of the full set was active somewhere.

SMILES	HTRA1 inhibitor	ABHD4 inh	TCR-CD3 inh	DAGLB inhibitor	SIAE inh	SIAE confirm
O=C(OCC#CCSc1nnc(-c2cccc3ccccc23)o1)c1cc(F)c(F)c(F)c1	.	6	.	.	5	.
CC(/C=C(\NC(=O)c1ccccc1)C(=O)N=Nc1c(O)[nH]c2ccc(C)cc12)=C\c1ccccc1	-22	4	5	23	21*	9
Cc1cccc(C)c1NC(=O)c1cc(S(=O)(=O)N2CCOCC2)cn1C	0	-5	1	1	19*	-1
O=S(=O)(c1ccc(C(F)(F)F)cc1)N1CCCc2nc(-c3ccccc3)ccc21	.	-2	4	.	2	.
COCCCOc1cc(NCc2ccccc2)c2ncn(C(C)C)c2c1	5	8	3	2	4	.
CN(c1cccnc1)c1ccc(NC(=O)Cc2cn(Cc3ccccc3)c3ccccc23)cc1Br	.	18	2	.	21*	24*
COc1ccc(/C=C/C(=O)NC(=S)NNC(=O)c2cccnc2)cc1	2	11	17	-4	21*	1
COc1ccc(NC(=S)N/N=C/c2cccn2Cc2ccc(F)cc2)cc1	-1	6	-4	-1	19*	6
O=C(NCc1ccco1)c1cccc(Nc2nc3ccc(Br)cc3[nH]2)c1	6	7	1	-3	41*	11
COc1cccc(/C=N/Nc2nc(Nc3ccc([N+](=O)[O-])cc3)nc(N3CCCC3)n2)c1O	.	8	-2	.	19*	-8
COc1ccc2nc(SCc3cnc(C)nc3N)[nH]c2c1	1	10	4	1	19*	-4
COc1ccc(C(=O)NN=C2CCCC2)cc1	3	0	0	0	20*	-5
CCOC(=O)CSc1nnc(-c2cc(OC)c(OC)c(OC)c2)o1	0	0	-2	0	-8	.
CCOc1ncccc1C(=O)OC(C)C(=O)NC(=O)NC1CCCCC1 (configuration not stated)	22	8	-3	-5	-4	.
CCOC(=O)c1ccccc1NC(=O)COC(=O)CCC(=O)c1ccccc1	-14	-1	-5	-7	-3	.
COc1ccc(C(=O)NNC(=O)c2ccc3ccccc3c2)cc1	0	-3	5	-2	-4	.
CN(C)S(=O)(=O)c1ccc(SCC(=O)N2CC(=O)Nc3ccccc32)nc1	7	2	-4	1	17*	-3
O=C(O)CCc1n[nH]c(=S)[nH]c1=O	7	1	-3	1	17*	2
COC(CNC(=O)[C@H](Cc1c[nH]c2ccccc12)NC1(C(=O)NCc2ccccc2)CCCCC1)OC	.	0	.	.	11	.
O=C(CSC(=S)N1CCCCC1)Nc1ncc2c(n1)CCCC2=O	-1	-12	3	1	-5	.
Cc1ccccc1C(=O)/C=C1\NC(=O)CS1	1	0	-3	0	17*	2
COc1ccc(CCNC(=O)CCCn2c(=O)c3cccn3c3cccnc32)c(OC)c1OC	7	2	7	1	0	.
CC(C)C[C@H]1COc2cc(NCc3ccc(Cl)c(Cl)c3)ccc2S(=O)(=O)N1	.	-5	-1	.	-1	.
CCCCN(C(=O)c1cccc(-n2cccc2)c1)c1c(N)n(CCC)c(=O)[nH]c1=O	-6	3	9	1	1	.
C=CCNC(=O)c1onc(CSc2ccc(OC)cc2)c1C(=O)O	5	3	6	0	22*	-4
SMILES	HTRA1 inhibitor	ABHD4 inh	TCR-CD3 inh	DAGLB inhibitor	SIAE inh	SIAE confirm
C#CCONC(=O)c1cc(OCC(F)(F)F)ccc1OCC(F)(F)F	-1	5	0	1	18*	0
COc1cc(CNc2cccc3[nH]c(C(F)(F)F)nc23)cc(OC)c1	-10	3	-5	3	18*	8
CCc1ccc2c(c1)NC(=O)C2(C)Cc1ccccc1 (configuration not stated)	.	5	-3	.	1	.
COc1cccc(NC(=S)NN=C2CCC(C(C)(C)C)CC2)c1 (configuration not stated)	-11	3	0	-1	19*	2
COCCN1Cc2cc(C(=O)OC)c3c(c2C1=O)c1cc(OC)ccc1n3S(=O)(=O)c1ccc(C)cc1	.	0	4	.	-1	.
COc1ccc(-c2nc(-c3ccc4c(c3)OCO4)[nH]c2-c2ccc(OC)cc2)cc1	7	13	4	6	19*	0
COc1ccc(S(=O)(=O)N2CCN(C(=O)CN3C(=O)NC(C)(c4ccc5ccccc5c4)C3=O)CC2)cc1 (configuration not stated)	-8	3	2	2	17*	1
Cc1ccc(C(=O)OCC(=O)NC2CCCCCC2)c(C)c1	-8	4	5	-3	122*	-2
O=C(CN1NS(=O)(=O)c2ccccc2C1=O)Nc1ccccc1OC(F)F	-1	3	6	-2	19*	2
CS(=O)(=O)N(Cc1ccc(C(=O)NCc2ccco2)cc1)c1ccccc1	-6	-6	3	-2	1	.
Cc1cccc(-c2cccc3c4c([nH]c23)[C@@H]2C[C@H](N(C)C(=O)Nc3ccccc3C)[C@H]([C@H](C)O)CN2CC4)c1	.	15	.	.	5	.
O=C1CCN(Cc2ccccc2)CCN1[C@H](CO)Cc1ccccc1	9	1	-2	0	-3	.
O=C(NC(=S)NCc1ccccc1)c1cccnc1	-4	1	1	-2	-2	.
Cc1ccn2c(=O)nc(SCC(=O)N3CCN(c4ccccc4)CC3)nc2c1	2	2	7	4	18*	6
O=C(Nc1nnc(C(F)(F)F)s1)c1c(F)cccc1F	-1	4	0	2	32*	-4
CN(NC(=O)C(=O)NCc1ccco1)C(=O)NC1CCCCC1	.	4	3	.	-3	.
N#Cc1cccc(NC(=O)CSc2ccc3c4c(cccc24)C(=O)c2ccccc2-3)c1	2	8	4	-84	57*	48*
CCOC(=O)N[C@@H](CC(C)C)C(=O)N1CCC[C@H]1C(=O)NCc1ccccc1	.	2	9	.	2	.
CC1=C(C(=O)OC2CCCCC2)C(c2ccc(C)o2)C2=C(CCCC2=O)N1 (configuration not stated)	-2	-13	-8	-4	4	.
Nc1ccc2nc(-c3ccc(-c4nc5ccc(N)cc5[nH]4)cc3)[nH]c2c1	.	-19	-13	.	17*	26*
COc1ccc(NC(=O)N(C)C[C@@H]2OCc3cnnn3CCCC(=O)N([C@H](C)CO)C[C@H]2C)c(OC)c1	.	3	-5	.	7	.
O=C(O)COc1ccc(Br)cc1C(c1c(C(=O)O)[nH]c2ccccc12)c1c(C(=O)O)[nH]c2ccccc12	1	.	.	15	.	.
O=C1c2cc(CO)cc(O)c2C(=O)c2c(O[C@@H]3OC(CO)[C@@H](O)[C@@H](O)[C@@H]3O)cccc21 (some centres not stated)	-2	10	-2	-2	8	.
CCC(=O)Nc1nnc(SCCOC)s1	5	2	-5	4	58*	-4
